# Activity calls are given as the source filed them. The calls are words filed in the database; no cut-off is given here.
# Tests used:
# Lewis lung carcinoma [1] = test: Antitumor activity against mouse Lewis lung carcinoma cells allografted in ip dosed C57BL/6 mouse assessed as reduction in tumor volume administered for 20 consecutive days; details: dose microg/g 1.25-5, time 20.0 day
# Mus musculus = test: Induction of NK-mediated antitumor immunity in ip dosed C57BL/6 mouse allografted with mouse Lewis lung carcinoma cells assessed as increase in NK cell infiltration in tumor by immunofluorescent staining based assay; details: dose microg/g 1.25-5
# Lewis lung carcinoma [2] = test: Antitumor activity against mouse Lewis lung carcinoma cells allografted in ip dosed C57BL/6 mouse assessed as reduction in tumor weight administered for 20 consecutive days; details: dose microg/g 1.25-5, time 20.0 day
# [3] = target: Mothers against decapentaplegic homolog 2 (Homo sapiens) (UniProt Q15796); test: Inhibition of TGF-beta induced SMAD2 phosphorylation in human A549 cells at 5 to 10 uM pretreated with compound for 2 hrs followed by TGF-beta stimulation by Western blot analysis; type: cell-based; details: dose microM 5-10, time 2.0 hrs
# Sequence of Mothers against decapentaplegic homolog 2 (Homo sapiens) (Q15796 whole entry): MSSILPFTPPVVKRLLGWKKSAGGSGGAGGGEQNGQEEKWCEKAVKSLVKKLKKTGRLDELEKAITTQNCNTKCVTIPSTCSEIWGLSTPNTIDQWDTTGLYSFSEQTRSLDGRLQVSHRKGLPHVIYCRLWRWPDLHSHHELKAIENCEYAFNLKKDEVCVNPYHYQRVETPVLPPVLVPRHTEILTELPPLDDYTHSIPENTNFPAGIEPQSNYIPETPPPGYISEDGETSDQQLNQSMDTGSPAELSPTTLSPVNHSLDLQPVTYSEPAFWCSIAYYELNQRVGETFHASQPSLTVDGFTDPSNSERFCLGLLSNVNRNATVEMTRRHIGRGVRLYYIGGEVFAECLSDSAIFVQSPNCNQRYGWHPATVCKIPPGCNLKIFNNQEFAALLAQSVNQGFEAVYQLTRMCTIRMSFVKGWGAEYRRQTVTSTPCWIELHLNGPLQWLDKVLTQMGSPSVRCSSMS
# In short: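 A549 cells pre-treated 2 h at 5 and 10 μM, then stimulated with 1 ng/mL TGF-β for 30 min. Lysates probed by western blot for phospho-SMAD2, SMAD2, phospho-SMAD3 and SMAD3. GAPDH served as loading control.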
# [4] = Solubility of the compound in water; type: physicochemical
# In short: (§1)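 Solubility of free base or HCl salt measured in pure water and in phosphate buffer pH 7.4 at room temperature, quantified by HPLC.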
# [5] = Solubility of the compound in PBS buffer at pH 7.4; type: physicochemical
# In short: as §1
# A549 = test: Cytotoxicity against human A549 cells assessed as inhibition of cell growth by MTT assay; type: functional; details: read-out: TD50 (the source's name)
# In short: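 A549 cell growth measured by MTT assay. Value is the concentration giving 50% growth inhibition relative to controls, mean of three experiments.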
# [6] = target: Mothers against decapentaplegic homolog 3 (Homo sapiens) (UniProt P84022); details: NIH3T3
# Sequence of Mothers against decapentaplegic homolog 3 (Homo sapiens) (P84022 2-425 limits assumed): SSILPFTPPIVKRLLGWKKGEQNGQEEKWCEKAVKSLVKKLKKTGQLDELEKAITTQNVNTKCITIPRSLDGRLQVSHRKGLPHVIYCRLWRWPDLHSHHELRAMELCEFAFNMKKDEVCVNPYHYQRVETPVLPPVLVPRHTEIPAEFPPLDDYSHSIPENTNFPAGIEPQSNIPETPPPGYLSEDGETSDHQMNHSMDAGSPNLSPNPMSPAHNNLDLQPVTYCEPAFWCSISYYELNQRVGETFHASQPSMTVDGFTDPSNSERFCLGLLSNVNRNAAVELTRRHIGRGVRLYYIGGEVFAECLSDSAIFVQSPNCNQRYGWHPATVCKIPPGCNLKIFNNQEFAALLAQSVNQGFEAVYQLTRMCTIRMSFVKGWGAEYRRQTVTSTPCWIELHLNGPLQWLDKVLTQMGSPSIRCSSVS
Compound,inhibition [3],solubility [5],CC50 (A549),further results
Cc1nc(C)c(CN2CC/C(=C\c3c(-c4ccccc4)n(C)c4ncccc34)C2=O)nc1C [listing 1 of 2 here],inactive,–,–,Activity (Lewis lung carcinoma [1]): Dose-dependent effect; Activity (Mus musculus): Dose-dependent effect; Activity (Lewis lung carcinoma [2]): Dose-dependent effect
Cc1nc(C)c(CN2CC/C(=C\c3c(-c4ccccc4)n(C)c4ncccc34)C2=O)nc1C.Cl,–,–,–,solubility ([4]; water): > 94000 µg/mL
COc1ccc(CN2CC/C(=C\c3c(-c4ccccc4)n(C)c4ncccc34)C2=O)cc1OC,inactive,–,–,–
Cc1nc(C)c(CN2CC/C(=C\c3c(-c4ccccc4)n(C)c4ncccc34)C2=O)nc1C [listing 2 of 2 here],–,14 µg/mL,22 µM,–
COc1cc2c(cc1OC)CN(C(=O)/C=C/c1c(-c3ccccc3)n(C)c3ncccc13)CC2.Cl,–,6 µg/mL,18.7 µM,ED50 [6]: 4.53 µM; solubility [4]: 141 µg/mL
